What was measured:
[1] = Ratio of drug uptake in Wistar-Hannover rat unbound liver to plasma concentration at 30 mg/kg, po after 6 hrs by LC/MS-MS analysis; format: ADME, organism-based; conditions: other tissue
Outline: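 Male Wistar-Hannover rats (n = 2 or 3) dosed orally as a suspension in 0.5% methyl cellulose with 0.1% Tween 80. Plasma and liver sampled 6 h post-dose. Kp is total liver/plasma; Kpu,u uses unbound fractions from equilibrium dialysis of plasma and liver.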

[2] = Half life in Wistar-Hannover rat plasma at 4 mg/kg, po and measured up to 24 hrs by LC/MS-MS analysis; format: ADME, organism-based
[3] = Cmax in Wistar-Hannover rat plasma at 4 mg/kg, po and measured up to 24 hrs by LC/MS-MS analysis; format: ADME, organism-based; parameters: route oral, dose 4 mg/kg, time <=24
[4] = Drug uptake in Wistar-Hannover rat assessed as plasma concentration at 30 mg/kg, po after 6 hrs by LC/MS-MS analysis; format: ADME, organism-based
Outline: (§1)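 Male Wistar-Hannover rats, n = 2 or 3, given an oral suspension in 0.5% methyl cellulose with 0.1% Tween 80; one compound was dosed as the HCl salt. Total plasma and liver concentrations were measured 6 h post-dose. Kp = liver/plasma total concentration. Kpu,u uses fu values from equilibrium dialysis.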

[5] = Half life in cynomolgus monkey plasma at 1 mg/kg, iv and measured up to 72 hrs by LC/MS-MS analysis; format: ADME, organism-based, Macaca fascicularis
Outline: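 Cynomolgus monkeys dosed 1 mg/kg IV as the tris salt in 2% N-methylpyrrolidone/98% sulfobutylether-β-cyclodextrin (12.5%) in 50 mM TRIS, pH 8.0, or PO as the tris salt. Plasma was analysed by LC-MS/MS, n = 2. CL = IV dose/AUC; Vss = dose/(AUC × elimination rate constant); Cmax taken from observed data.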

[6] = Induction of CYP3A4 mRNA expression in human hepatocytes at 0.5 to 200 uM; format: ADME, cell-based, Hepatocyte; conditions: dose 0.5-200 µM
Outline: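 Individual human hepatocyte lots treated at 0.5–200 µM. Read-out is messenger RNA levels of CYP1A2 and CYP3A4.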

[7] = Drug uptake in Wistar-Hannover rat liver at 10 mg/kg, po after 6 hrs by LC/MS-MS analysis; format: ADME, organism-based; conditions: read-out: Drug uptake; outline: as §1
Acetyl-CoA carboxylase 2 = Acetyl-CoA carboxylase 2 (Homo sapiens, UniProt O00763); test: Uncompetitive inhibition of human ACC2 incubated for 15 mins in presence of ATP by Line weaver-Burk plot analysis
Outline: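 Radioenzymatic assay with purified ACC isozymes, measuring [14C]-bicarbonate incorporation into [14C]-malonyl-CoA. Mode of inhibition taken from substrate concentration-dependence experiments varying ATP or carbonate. IC50 dose-response run at saturating ATP.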

[8] = biological target: Solute carrier organic anion transporter family member 1B3 (Homo sapiens, UniProt Q9NPD5); test: Inhibition of human OATP1B3 expressed in HEK293 cells n presence of rosuvastatin; format: cell-based
Cytochrome P450 2C9 = Cytochrome P450 2C9 (Homo sapiens, UniProt P11712); test: inhibition of CYP2C9 in human liver microsomes; format: ADME
[9] = Drug recovery in bile duct-cannulated Wistar-Hannover rat bile at 1 mg/kg, iv and measured up to 24 hrs by LC/MS-MS analysis; format: ADME, organism-based; conditions: read-out: Drug recovery
Outline: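 Rats received a 1 mg/kg IV dose. Bile was pooled over 0–24 h and analysed for unchanged parent.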

CHO = test: Genotoxicity in CHO cells by micronucleus test; format: toxicity, cell-based, Cricetulus griseus; conditions: chinese hamster
Outline: (§2)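 In vitro micronucleus assay in Chinese hamster ovary or TK6 cells, run with and without metabolic activation by aroclor-induced rat liver S9 fraction plus NADPH.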

[10] = biological target: UDP-glucuronosyltransferase 1A6 (Homo sapiens, UniProt P19224); test: Inhibition of UGT1A6 in human liver microsomes incubated for 90 mins in presence of UDPGA by LC-MS/MS analysis; format: ADME
OATP1B1 = biological target: T1, OATP1B1 (Homo sapiens, UniProt Q9Y6L6); test: Substrate activity at human OATP1B1 stably expressed in HEK293 cells assessed as ratio of total to passive cellular uptake at 1 to 3 uM incubated for 0.5 to 4 mins by LC/MS-MS analysis; format: ADME, cell-based; conditions: HEK293 cells stably expressing human OATP1B1, dose 1-3 µM, time 0.5-4 min
T1 sequence (Q9Y6L6 whole entry): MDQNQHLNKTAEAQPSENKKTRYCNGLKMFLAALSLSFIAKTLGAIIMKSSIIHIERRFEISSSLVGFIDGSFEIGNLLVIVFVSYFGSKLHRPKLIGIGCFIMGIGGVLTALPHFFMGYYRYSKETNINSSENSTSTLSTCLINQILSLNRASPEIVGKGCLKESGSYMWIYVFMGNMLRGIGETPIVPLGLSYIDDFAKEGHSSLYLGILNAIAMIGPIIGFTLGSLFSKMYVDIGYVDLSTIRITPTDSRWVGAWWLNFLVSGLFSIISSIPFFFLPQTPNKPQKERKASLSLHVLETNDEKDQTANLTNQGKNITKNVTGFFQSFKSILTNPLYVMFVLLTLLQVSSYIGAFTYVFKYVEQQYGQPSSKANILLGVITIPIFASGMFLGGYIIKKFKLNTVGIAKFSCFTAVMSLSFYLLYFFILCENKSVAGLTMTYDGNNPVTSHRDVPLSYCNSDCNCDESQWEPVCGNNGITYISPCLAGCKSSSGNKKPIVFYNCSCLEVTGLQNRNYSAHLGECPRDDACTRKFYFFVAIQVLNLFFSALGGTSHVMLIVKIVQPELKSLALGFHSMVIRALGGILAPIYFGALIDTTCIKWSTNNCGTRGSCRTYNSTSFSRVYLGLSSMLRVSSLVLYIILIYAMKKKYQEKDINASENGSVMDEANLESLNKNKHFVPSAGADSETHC
Outline: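 Stably transfected HEK293 cells and wild-type parental cells, cultured to confluency in DMEM with 10% heat-inactivated FBS and 5 µg/mL blasticidin. Uptake at 1–3 µM in HBSS/20 mM HEPES pH 7.4, 37 °C, 0.5–4.0 min. Cells washed in ice-cold buffer, lysed in MeOH, quantified by LC-MS/MS and normalized to protein. Ratio is transfected/parental uptake; >2 denotes substrate.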

[11] = biological target: UDP-glucuronosyltransferase 1A4 (Homo sapiens, UniProt P22310); test: Inhibition of UGT1A4 in human liver microsomes incubated for 30 mins in presence of UDPGA by LC-MS/MS analysis; format: ADME
TK6 = test: Genotoxicity in human TK6 cells in presence of (aroclor-induced rat liver S9 fraction/NADPH by micronucleus test; format: toxicity, cell-based; outline: as §2
[12] = Fraction unbound in monkey plasma by equilibrium dialysis method; format: ADME, cell-free, Macaca mulatta; conditions: rhesus monkey
Outline: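 Fraction unbound in plasma and liver tissue was determined by equilibrium dialysis.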

[13] = Inhibition of DNL in cynomolgus monkey assessed as fructose-induced DNL level at 10 mg/kg, po after 9 hrs relative to control; format: functional; conditions: Macaca fascicularis
Outline: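 Male cynomolgus macaques were fasted overnight and enriched with plasma D2O, then given a single 10 mg/kg PO dose. Fructose was given orally every 30 min from t = 0, with a banana at hours 2 and 3. Deuterium incorporation into plasma TG palmitate was followed over 9 h, n = 12, mean ± SEM, versus vehicle.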

Solute carrier organic anion transporter family member 1B3, sequence (Q9NPD5 whole entry): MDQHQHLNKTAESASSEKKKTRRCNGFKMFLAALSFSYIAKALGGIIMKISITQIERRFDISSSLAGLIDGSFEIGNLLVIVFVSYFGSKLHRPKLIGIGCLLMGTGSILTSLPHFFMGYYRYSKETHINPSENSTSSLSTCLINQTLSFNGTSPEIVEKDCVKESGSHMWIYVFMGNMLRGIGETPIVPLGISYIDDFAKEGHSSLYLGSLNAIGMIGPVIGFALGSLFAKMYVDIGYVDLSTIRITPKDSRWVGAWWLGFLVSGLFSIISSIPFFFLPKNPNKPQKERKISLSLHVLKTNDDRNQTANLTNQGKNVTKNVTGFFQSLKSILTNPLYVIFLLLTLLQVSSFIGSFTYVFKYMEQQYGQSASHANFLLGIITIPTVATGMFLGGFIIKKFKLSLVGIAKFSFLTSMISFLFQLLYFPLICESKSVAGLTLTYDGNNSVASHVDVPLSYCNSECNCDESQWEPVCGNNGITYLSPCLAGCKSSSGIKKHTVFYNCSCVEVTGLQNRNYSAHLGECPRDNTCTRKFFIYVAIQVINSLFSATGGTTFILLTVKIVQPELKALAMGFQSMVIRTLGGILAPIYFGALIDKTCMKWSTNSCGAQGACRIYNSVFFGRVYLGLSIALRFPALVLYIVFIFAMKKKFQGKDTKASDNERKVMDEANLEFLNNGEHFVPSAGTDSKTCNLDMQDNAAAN
UDP-glucuronosyltransferase 1A6, sequence (P19224 whole entry): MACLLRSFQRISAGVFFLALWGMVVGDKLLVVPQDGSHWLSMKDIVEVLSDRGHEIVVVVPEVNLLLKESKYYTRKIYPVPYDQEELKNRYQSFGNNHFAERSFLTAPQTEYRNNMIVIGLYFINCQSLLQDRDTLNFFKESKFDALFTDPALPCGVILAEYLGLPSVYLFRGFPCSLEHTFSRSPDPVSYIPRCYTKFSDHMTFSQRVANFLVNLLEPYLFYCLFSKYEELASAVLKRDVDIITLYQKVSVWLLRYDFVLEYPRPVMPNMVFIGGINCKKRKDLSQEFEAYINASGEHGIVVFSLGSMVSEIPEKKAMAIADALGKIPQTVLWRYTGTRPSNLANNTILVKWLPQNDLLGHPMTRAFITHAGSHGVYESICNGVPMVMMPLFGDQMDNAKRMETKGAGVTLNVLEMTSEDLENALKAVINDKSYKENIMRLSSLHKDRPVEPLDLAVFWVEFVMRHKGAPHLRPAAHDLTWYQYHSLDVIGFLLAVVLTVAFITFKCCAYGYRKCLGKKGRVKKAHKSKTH
Acetyl-CoA carboxylase 2, sequence (O00763 whole entry): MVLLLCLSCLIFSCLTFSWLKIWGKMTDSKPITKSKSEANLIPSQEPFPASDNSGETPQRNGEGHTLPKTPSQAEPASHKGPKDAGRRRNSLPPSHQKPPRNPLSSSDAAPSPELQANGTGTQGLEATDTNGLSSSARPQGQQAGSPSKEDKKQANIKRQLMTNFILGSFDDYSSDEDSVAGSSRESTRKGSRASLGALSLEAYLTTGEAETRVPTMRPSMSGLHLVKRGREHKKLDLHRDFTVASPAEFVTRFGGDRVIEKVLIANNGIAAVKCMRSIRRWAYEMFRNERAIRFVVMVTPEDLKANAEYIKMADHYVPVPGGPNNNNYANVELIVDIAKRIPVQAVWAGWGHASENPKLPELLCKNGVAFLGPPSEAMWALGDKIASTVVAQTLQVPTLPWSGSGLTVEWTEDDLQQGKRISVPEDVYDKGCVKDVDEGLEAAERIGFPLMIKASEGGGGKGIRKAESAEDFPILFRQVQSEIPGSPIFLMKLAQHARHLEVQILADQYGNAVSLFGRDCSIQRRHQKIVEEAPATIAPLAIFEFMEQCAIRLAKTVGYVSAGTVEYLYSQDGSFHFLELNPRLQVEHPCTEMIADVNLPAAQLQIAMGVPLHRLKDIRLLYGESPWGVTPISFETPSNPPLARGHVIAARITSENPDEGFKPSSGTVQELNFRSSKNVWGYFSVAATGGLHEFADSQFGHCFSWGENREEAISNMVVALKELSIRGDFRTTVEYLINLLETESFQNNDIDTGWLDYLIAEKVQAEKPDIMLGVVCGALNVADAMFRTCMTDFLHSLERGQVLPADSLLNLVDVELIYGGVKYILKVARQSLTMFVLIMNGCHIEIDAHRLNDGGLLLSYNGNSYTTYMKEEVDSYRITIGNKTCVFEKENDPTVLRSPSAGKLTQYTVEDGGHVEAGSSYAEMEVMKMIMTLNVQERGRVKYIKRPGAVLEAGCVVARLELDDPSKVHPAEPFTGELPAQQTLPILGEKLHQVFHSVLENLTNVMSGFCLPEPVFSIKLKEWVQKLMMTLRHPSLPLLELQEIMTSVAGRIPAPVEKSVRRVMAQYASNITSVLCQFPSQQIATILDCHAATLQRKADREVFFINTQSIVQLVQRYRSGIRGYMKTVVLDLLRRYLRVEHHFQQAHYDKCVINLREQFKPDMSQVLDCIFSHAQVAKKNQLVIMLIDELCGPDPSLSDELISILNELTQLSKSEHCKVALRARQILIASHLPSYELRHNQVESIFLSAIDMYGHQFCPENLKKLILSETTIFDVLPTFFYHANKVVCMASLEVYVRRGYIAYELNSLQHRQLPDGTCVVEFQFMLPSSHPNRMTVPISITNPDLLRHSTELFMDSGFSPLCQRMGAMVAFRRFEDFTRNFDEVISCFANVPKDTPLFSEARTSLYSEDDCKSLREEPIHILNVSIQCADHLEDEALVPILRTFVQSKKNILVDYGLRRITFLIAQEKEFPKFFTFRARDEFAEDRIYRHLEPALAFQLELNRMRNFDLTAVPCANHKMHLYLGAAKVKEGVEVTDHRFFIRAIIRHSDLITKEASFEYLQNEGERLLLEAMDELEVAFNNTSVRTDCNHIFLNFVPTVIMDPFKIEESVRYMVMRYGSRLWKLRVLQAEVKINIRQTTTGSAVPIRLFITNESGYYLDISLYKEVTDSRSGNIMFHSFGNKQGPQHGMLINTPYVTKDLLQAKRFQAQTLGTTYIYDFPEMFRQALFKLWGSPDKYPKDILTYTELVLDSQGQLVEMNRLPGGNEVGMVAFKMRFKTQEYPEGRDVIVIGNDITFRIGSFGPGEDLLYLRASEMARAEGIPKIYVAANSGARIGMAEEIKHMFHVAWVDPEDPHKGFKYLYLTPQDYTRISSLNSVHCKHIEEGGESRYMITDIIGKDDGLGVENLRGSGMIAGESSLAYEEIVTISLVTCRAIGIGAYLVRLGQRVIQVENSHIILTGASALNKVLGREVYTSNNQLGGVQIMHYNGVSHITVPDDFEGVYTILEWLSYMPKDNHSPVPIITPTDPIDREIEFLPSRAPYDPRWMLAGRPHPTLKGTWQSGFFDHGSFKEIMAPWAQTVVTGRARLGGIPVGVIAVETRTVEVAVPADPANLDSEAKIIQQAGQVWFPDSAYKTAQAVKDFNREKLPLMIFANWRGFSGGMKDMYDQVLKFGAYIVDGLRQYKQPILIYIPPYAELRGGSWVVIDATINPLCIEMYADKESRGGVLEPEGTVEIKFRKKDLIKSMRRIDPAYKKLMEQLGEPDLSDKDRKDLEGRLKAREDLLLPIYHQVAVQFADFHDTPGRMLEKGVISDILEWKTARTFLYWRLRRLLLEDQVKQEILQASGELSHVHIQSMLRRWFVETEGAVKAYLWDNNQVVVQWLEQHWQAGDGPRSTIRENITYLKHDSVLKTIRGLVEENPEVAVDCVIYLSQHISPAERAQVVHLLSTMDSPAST
UDP-glucuronosyltransferase 1A4, sequence (P22310 whole entry): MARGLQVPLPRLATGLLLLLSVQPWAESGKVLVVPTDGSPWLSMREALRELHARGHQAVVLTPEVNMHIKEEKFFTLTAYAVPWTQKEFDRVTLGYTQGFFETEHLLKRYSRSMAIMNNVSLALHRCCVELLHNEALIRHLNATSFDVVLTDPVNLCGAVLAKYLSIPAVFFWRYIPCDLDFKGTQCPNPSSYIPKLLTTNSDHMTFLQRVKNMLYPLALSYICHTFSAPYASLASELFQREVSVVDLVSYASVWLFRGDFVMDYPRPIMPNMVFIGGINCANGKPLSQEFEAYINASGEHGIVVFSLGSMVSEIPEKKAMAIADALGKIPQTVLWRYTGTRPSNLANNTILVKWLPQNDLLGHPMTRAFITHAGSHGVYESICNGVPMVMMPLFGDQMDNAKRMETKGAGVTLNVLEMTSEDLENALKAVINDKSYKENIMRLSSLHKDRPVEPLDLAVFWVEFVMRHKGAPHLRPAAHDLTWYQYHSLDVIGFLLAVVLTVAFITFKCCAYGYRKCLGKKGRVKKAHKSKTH
Cytochrome P450 2C9, sequence (P11712 whole entry): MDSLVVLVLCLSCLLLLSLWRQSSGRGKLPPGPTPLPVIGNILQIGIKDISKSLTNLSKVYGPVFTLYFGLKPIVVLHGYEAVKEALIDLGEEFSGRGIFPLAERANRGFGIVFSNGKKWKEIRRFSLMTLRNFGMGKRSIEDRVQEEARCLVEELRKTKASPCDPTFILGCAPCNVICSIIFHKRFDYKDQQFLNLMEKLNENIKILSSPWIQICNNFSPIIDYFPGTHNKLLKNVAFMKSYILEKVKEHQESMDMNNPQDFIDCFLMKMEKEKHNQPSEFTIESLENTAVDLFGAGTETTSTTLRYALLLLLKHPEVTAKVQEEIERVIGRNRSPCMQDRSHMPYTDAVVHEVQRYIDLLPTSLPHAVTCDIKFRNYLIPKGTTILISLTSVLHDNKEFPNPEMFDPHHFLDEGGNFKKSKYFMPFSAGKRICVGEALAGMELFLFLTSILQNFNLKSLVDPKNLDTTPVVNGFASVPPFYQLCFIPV

| Compound | Ratio [1] | half-life [2] [h] | Cmax [3] [ng/mL] | concentration at 6 h [4] [ng/mL] | half-life [5] [h] | Activity [6] | concentration at 6 h [7] [ng/mL] | IC50 (Acetyl-CoA carboxylase 2) [µM] | IC50 [8] [µM] | IC50 (Cytochrome P450 2C9) [µM] | dose excreted at 24 h [9] [%] | Activity (CHO) | IC50 [10] [µM] | uptake ratio at up to 3 µM (OATP1B1) | IC50 [11] [µM] | Activity (TK6) | fraction unbound [12] | inhibition in vivo at 10 mg/kg [13] [%] |
| --- | --- | --- | --- | --- | --- | --- | --- | --- | --- | --- | --- | --- | --- | --- | --- | --- | --- | --- |
| COc1cc(C(=O)N2CCC3(CC2)CC(=O)c2nn(C(C)(C)C)cc2O3)cc(-c2ccc(C(=O)O)cc2)n1 | 376 | 5.7 | 53.9 | 41.7 | – | – | – | – | – | – | – | – | – | – | – | – | – | – |
| COc1cc(C(=O)N2CCC3(CC2)CC(=O)c2c(cnn2C(C)C)C3)cc(-c2ccc(C(=O)O)cc2)n1 [CLESACOSTAT] | – | – | – | – | 11 | Not Active | 24600 | 0.00866 | 137 | > 50 | 12 | Non-Toxic | > 20 | 3.5 | > 20 | Non-Toxic | 0.00956 | 100 |
